Data as given in ChEMBL document CHEMBL1255483, “Intra- and extracellular activities of dicloxacillin against Staphylococcus aureus in vivo and in vitro” (Antimicrob Agents Chemother, 2010).
≈ marks a conversion by molar mass, not a printed value. Calls of active or inactive are those of the source. The calls are words filed in the database; no cut-off is given here.

Key:
[1] = fT>MIC in Staphylococcus aureus E19977 infected NMRI mouse at 340 mg/kg administered every 24 hrs
Staphylococcus aureus [2] = assay: Antimicrobial activity against Staphylococcus aureus ATCC 25923 after 24 hrs; format: functional, organism-based; conditions: ATCC 25923, 24 h
Outline: (§1)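 Extracellular broth time- and concentration-kill test. The inoculum was ~10⁶ CFU/ml, exposed to a wide range of DCX concentrations, with CFU counted after 5 and 24 h. The read-out was Δlog CFU/ml versus time zero (mean ± SD, n = 3). A sigmoidal fit with slope 1 gave Emax and EC50. Cstatic was read by graphical interpolation as the concentration giving no change from the inoculum.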

Staphylococcus aureus [3] = assay: Bacteriostatic activity against Staphylococcus aureus E19977 infected in human THP-1 cells after 24 hrs; format: functional
Outline: (§2)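 Human THP-1 macrophages were infected with opsonized S. aureus at 4 bacteria per macrophage for 45 min. Non-phagocytized bacteria were removed by washing and a brief incubation in PBS with gentamicin 50 mg/liter. Cells were then incubated up to 24 h with DCX over a wide range of extracellular concentrations. The read-out was Δlog CFU per mg cell protein versus time zero (n = 3), with sigmoidal fitting and Cstatic by interpolation.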

Mus musculus = organism: Mus musculus; assay: Protein binding in NMRI mouse at 270 mg/l by ultrafiltration; format: ADME, organism-based; conditions: in vivo
Outline: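 Plasma binding was measured by ultrafiltration. EDTA blood from healthy mice, or from NMRI mice infected intraperitoneally for 6 h with E19977, was spiked with DCX at 10–400 mg/liter, with PBS controls. Samples were held 1 h at 37°C, then centrifuged through 30-kDa filters at 3,000 × g for 8 min at 37°C. Total and filtrate drug were measured by S. lutea bioassay.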

[4] = Ratio of fAUC (24 hrs) in NMRI mouse at 120 mg/kg administered every 6 hrs to MIC for Staphylococcus aureus E19977; format: functional
Outline: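 Free-drug AUC24/MIC was modelled for repeated subcutaneous regimens. Single-dose NMRI plasma concentration-time curves were combined with the best-fitting square-root expression for the concentration-dependent free fraction. The result was divided by the E19977 MIC.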

[5] = AUC (24 hrs) in NMRI mouse at 1200 mg/kg, sc; format: ADME, organism-based; parameters: time < 24 hr, dose 1200 mg/kg, route subcutaneous; conditions: plasma
[6] = Ratio of fCmax in NMRI mouse at 80 mg/kg to MIC for Staphylococcus aureus E19977
[7] = Ratio of fCmax in NMRI mouse at 200 mg/kg administered every 6 hrs to MIC for Staphylococcus aureus E19977; format: functional
Outline: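 Free Cmax/MIC was modelled, not measured. Single-dose subcutaneous plasma curves from NMRI mice were projected to the multiple-dose regimens. Free fraction came from a square-root fit of unbound fraction versus total concentration. Binding was measured by ultrafiltration of mouse plasma spiked with 10–400 mg/liter and held 1 h at 37°C. MIC was for strain E19977.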

[8] = Cmax in NMRI mouse at 60 mg/kg, sc; format: ADME, organism-based; parameters: dose 60 mg/kg, route subcutaneous; conditions: in vivo
Outline: (§3)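 Single subcutaneous dicloxacillin doses were given to NMRI mice. EDTA plasma was assayed by microbiological bioassay with S. lutea ATCC 9391 (detection limit 1.5 mg/liter, linear to 100 mg/liter, CV ~5%). Cmax was obtained by noncompartmental analysis.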

Staphylococcus aureus [9] = assay: Bacteriostatic activity against Staphylococcus aureus E19977 at MIC between 5 to 24 hrs; format: functional, organism-based
Outline: as §1

[10] = AUC (24 hrs) in NMRI mouse at 300 mg/kg, sc; format: ADME, organism-based; parameters: time < 24 hr, dose 300 mg/kg, route subcutaneous; conditions: plasma
Outline: (§4)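 Single subcutaneous DCX doses given to NMRI mice. Blood was collected into EDTA tubes, and plasma drug was assayed by microbiological bioassay with S. lutea ATCC 9391 (detection limit 1.5 mg/liter, linear to 100 mg/liter). Values came from noncompartmental analysis. Terminal half-life was fitted monoexponentially to the last four time points. AUC24 combined the trapezoidal rule over mean points with exact integration of the fitted curve extrapolated to 24 h.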

[11] = Half-life in NMRI mouse at 300 mg/kg, sc; format: ADME, organism-based; parameters: dose 300 mg/kg, route subcutaneous; conditions: in vivo
Outline: as §4

[12] = fT>MIC in Staphylococcus aureus E19977 infected NMRI mouse at 240 mg/kg administered every 6 hrs; format: functional
Outline: (§5)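 Calculated percentage of 24 h at steady state that free plasma DCX exceeds the strain MIC (microdilution, pH 7.4). Concentrations were simulated from single subcutaneous dose plasma curves in NMRI mice (S. lutea bioassay), adjusted with a square-root model of concentration-dependent free fraction from ultrafiltration. The regimen was dosed subcutaneously in mice infected intraperitoneally with 10^7.4 CFU, and peritoneal CFU were read after 24 h of therapy.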

[13] = fT>MIC in Staphylococcus aureus E19977 infected NMRI mouse at 30 mg/kg administered every 2 hrs; format: functional
Outline: as §5

[14] = Cmax in NMRI mouse at 300 mg/kg, sc; format: ADME, organism-based; parameters: dose 300 mg/kg, route subcutaneous; conditions: in vivo
Outline: as §3

Staphylococcus aureus [15] = assay: Bacteriostatic activity against Staphylococcus aureus ATCC 25923 infected in human THP-1 cells at 10 times MIC after 5 hrs; format: functional, organism-based
Outline: as §2

[16] = Cmax in NMRI mouse at 30 mg/kg, sc; format: ADME, organism-based; parameters: dose 30 mg/kg, route subcutaneous; conditions: in vivo
Outline: as §3

[17] = Cmax in NMRI mouse at 1200 mg/kg, sc; format: ADME, organism-based; parameters: dose 1200 mg/kg, route subcutaneous; conditions: in vivo
[18] = Ratio of fAUC (24 hrs) in NMRI mouse at 200 mg/kg administered every 4 hrs to MIC for Staphylococcus aureus E19977; format: functional
Outline: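 Computed from modelled dosing regimens, not measured directly. Single subcutaneous doses were given to NMRI mice, and plasma was assayed by S. lutea bioassay. AUC24 came from noncompartmental analysis, with terminal exponential extrapolation to 24 h. The free fraction came from a square-root fit to ultrafiltration protein-binding data, with saturable binding included. MIC was by broth microdilution.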

[19] = fT>MIC in Staphylococcus aureus E19977 infected NMRI mouse at 200 mg/kg administered every 6 hrs; format: functional
Outline: as §5

[20] = Ratio of fAUC (24 hrs) in NMRI mouse at 80 mg/kg administered every 3 hrs to MIC for Staphylococcus aureus E19977
Staphylococcus aureus [21] = assay: Antimicrobial activity against Staphylococcus aureus E19977 after 24 hrs; format: functional, organism-based; conditions: E19977, 24 h
Outline: as §1

Staphylococcus aureus [22] = assay: Bactericidal activity against Staphylococcus aureus ATCC 25923 assessed as log reduction in bacterial count at 100 times MIC after 24 hrs by time-kill assay; format: functional
Outline: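 Broth time-kill: MSSA at 10⁶ CFU/ml exposed to a wide range of dicloxacillin concentrations. CFU counted after 5 and 24 h and expressed as change in log₁₀ CFU/ml from time zero. Multiples refer to the MIC by CLSI microdilution at pH 7.4. n = 3.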

Staphylococcus aureus [23] = assay: Bactericidal activity against Staphylococcus aureus E19977 infected in human THP1 cells assessed as log reduction in bacterial count at 10 times MIC after 24 hrs by time-kill assay; format: functional, THP-1
Outline: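 Intracellular model in THP-1 macrophages: opsonized S. aureus was added at 4 bacteria per macrophage for 45 min. Non-phagocytized bacteria were removed by washing and brief PBS incubation with gentamicin (50 mg/liter). Cells were then incubated up to 24 h with a wide range of extracellular dicloxacillin concentrations. Result is change in log₁₀ CFU per mg cell protein from time zero. n = 3.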

[24] = fT>MIC in Staphylococcus aureus E19977 infected NMRI mouse at 400 mg/kg administered every 12 hrs; format: functional
Outline: as §5

fT>MIC [1]: 17.78%
EC50 (Staphylococcus aureus [2]): 0.06 µg/mL (≈ 0.128 µM)
Activity (Mus musculus): 84.9%
fAUC/MIC [4]: 175.82 h
AUC at 24 h [5]: 190 µg·h/mL
Cmax [8]: 90.1 µg/mL
AUC at 24 h [10]: 726 µg·h/mL
half-life [11]: 30 min
fT>MIC [12]: 65.28%
fT>MIC [13]: 45.83%
Cmax [14]: 529 µg/mL
Cmax [16]: 36 µg/mL
Cmax [17]: 222 µg/mL
fAUC/MIC [18]: 616.07 h
fT>MIC [19]: 57.5%
fAUC/MIC [20]: 168.69 h
EC50 (Staphylococcus aureus [21]): 0.5 µg/mL (≈ 1.06 µM)
fT>MIC [24]: 35.97%
Structure (SMILES): Cc1onc(-c2c(Cl)cccc2Cl)c1C(=O)N[C@@H]1C(=O)N2[C@@H]1SC(C)(C)[C@@H]2C(=O)O [DICLOXACILLIN]
Activity (Staphylococcus aureus [3]): 0.89 mg/L
Ratio [6]: 30.64
Ratio [7]: 101.92
Activity (Staphylococcus aureus [9]): Active
Activity (Staphylococcus aureus [15]): Active
FC (Staphylococcus aureus [22]): 3
FC (Staphylococcus aureus [23]): <1
